# Experimental data pooled from the literature.
# Lines come from different studies, so protocols differ.
# MET: Hepatocyte growth factor receptor (MET, Homo sapiens, UniProt P08581)
# MET Y1235D: Hepatocyte growth factor receptor (MET, Homo sapiens, UniProt P08581, Y1235D)
SMILES,target,test,conditions,endpoint,result
N#Cc1ccc(NC(=O)Nc2ccccc2)cc1,MET,"cell-free assay, competition with immobilised ligand",25 µM,remaining binding,100%
C=CC(=O)N1CCC([C@@H]2CCNc3c(C(N)=O)c(-c4ccc(Oc5ccccc5)cc4)nn32)CC1,MET,cell-free assay,1 µM,inhibition,7%
CC(C)S(=O)(=O)c1ccc2nccc(Nc3ccc4sc(C5CCCC5)nc4c3)c2c1,MET,"enzyme activity, inhibitor",1 µM,activity vs control,119%
O=C1C=C(Nc2ccc(OCc3cn(Cc4ccccc4)nn3)cc2)C(=O)c2ccccc21,MET,"enzyme activity, inhibitor, radiometric",10 µM,inhibition,18%
COc1ccc2oc(-c3ccc4nc(N)oc4c3)c/c(=N\c3ccccc3NC(=O)CCN)c2c1,MET,binding,1 µM,remaining binding,106%
Cc1cc(O)c(-c2ccc([C@@H](C)CN(C)C)cc2)c2c1[nH]c(=O)c1sccc12,MET,"cell-free assay, inhibitor",0.1 µM,inhibition,-0.782%
COc1ccc2[nH]c3c4[nH]c5ccc(OC)cc5c4c4c(c3c2c1)C(=O)NC4=O,"Hepatocyte growth factor receptor (MET, Homo sapiens, UniProt P08581, M1250T)",binding,1 µM,remaining binding,88%
CCCCC(=O)Nc1ccc(-c2ccc3ncn(CCC)c(=O)c3c2)cn1,MET,"binding, competition with immobilised ligand",0.5 µM,remaining binding,96%
C[C@H]1CC[C@H](n2c3cnccc3c3cnc(Nc4ccc5c(n4)CCN(C(=O)CO)C5)nc32)CC1,MET Y1235D,cell-free assay,1 µM,remaining signal,100%
C#Cc1cnc(Nc2ccnc(CO)c2)nc1Nc1ccccc1S(C)(=O)=NC#N (centres unmarked),MET,cell-free assay,1 µM,remaining signal,83%
CN1CCN(C(=O)c2ccc(NC(=O)Nc3ccc(N(C)c4ccnc(Nc5ccc(CS(C)(=O)=O)cc5)n4)cc3)cc2)CC1,MET Y1235D,binding,1 µM,remaining binding,4.4%
C1=C/COCc2cc(ccc2OCCN2CCCC2)Nc2nccc(n2)-c2cccc(c2)COC/1,MET Y1235D,binding,0.1 µM,remaining binding,100%
CC#CC(=O)N1CCC[C@H]1c1nc(-c2ccc(C(=O)Nc3ccccn3)cc2)c2c(N)nccn12,MET,"enzyme activity, inhibitor",1 µM,inhibition,17%
Cc1ccc(NC(=O)c2ccnc(C(F)(F)F)c2)cc1-c1cc(OCCO)nc(N2CCOCC2)c1,MET,binding,1 µM,remaining binding,100%
